From publication PMC4005387 (MedChemComm, 2014)

Experiments:
[1] = biological target: KIX N627C / fluorescently-labeled MLL peptide (Mus musculus, UniProt P45481, N627C); conditions: fragment covalently associated with KIX N627C; cited from earlier work
KIX N627C mutant = KIX N627C mutant (Mus musculus, UniProt P45481, N627C); test: LC-MS Tethering: labelling of KIX N627C by disulphide fragment; type: binding; conditions: 5 mM BME, 250 μM fragment
KIX H602C = KIX H602C (Mus musculus, UniProt P45481, H602C); test: LC-MS analysis of labelling of KIX H602C by disulphide fragments; type: binding
KIX H602C, sequence (P45481 586-665 H602C limits assumed): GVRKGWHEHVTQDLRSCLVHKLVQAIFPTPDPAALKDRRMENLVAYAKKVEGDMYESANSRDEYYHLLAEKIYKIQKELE
Procedure, shortened: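 Tethering reactions of KIX H602C with ten hit disulphide fragments from the FP screen were run at increasing β-ME stringency to compare relative affinities. Mass spectrometry gave the percent of protein carrying each fragment through the disulphide.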

KIX N627C / fluorescently-labeled MLL peptide, sequence (P45481 586-665 N627C limits assumed): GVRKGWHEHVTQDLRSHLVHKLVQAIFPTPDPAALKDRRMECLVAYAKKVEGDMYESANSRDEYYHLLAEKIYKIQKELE
KIX N627C mutant, sequence (P45481 586-665 N627C limits assumed): as above

Row | Structure (SMILES) | inhibition of MLL binding [1] | percent of KIX N627C mutant labelled (KIX N627C mutant) | percent labelling of KIX (KIX H602C; 5 mM β-ME, KIX H602C, MS) | DR50 (concentration at which 50% of the KIX H602C mutant is bound by the fragment) (KIX H602C; LC-MS dose-response, result in words)
1 | CN(C)CCSSCCC(=O)N1CCC(O)(c2ccc(Cl)c(C(F)(F)F)c2)CC1 [1A10] | effective inhibitors of MLL binding | 82% |  | 
2 | CC(=O)Nc1ccc(Cl)c(NC(=O)NCCSSCCN(C)C)c1 [3D4] |  |  | ~ 70% | lower with the fragment 3D4 than 6D11
3 | COc1ccc2cc([C@H](C)C(=O)NCCSSCCN)ccc2c1 [1C11] | effective inhibitors of MLL binding |  |  | 
